CCR6 antagonist: antagonists of human CCR6 receptor; CHO-K1 CCR6 PathHunter beta-arrestin, luminescence, CCL20-stimulated; inhibition, % at 20 µM; 340,000 compounds, 0.49% hits;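 active means compounds whose inhibition of the agonist-driven luminescence signal at 20 µM reaches about 50%, limit read from the data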;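 further: cells stimulated with CCL20 at 14 nM final; plate controls were DMSO with CCL20 for no effect and DMSO without agonist for full effect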
APJ ag: activates the human apelin receptor APJ | P35414 | CHO-K1 APJ PathHunter beta-arrestin, luminescence; 0% DMSO wells, 100% apelin | activation, % at 20 µM | 330,000 compounds, 0.11% hits | AID 2520;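 active means activation more than six SD over the plate average, tested at 20 µM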;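 further: 0% = DMSO alone and 100% = apelin-13 at 10 nM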
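Assay system – PathHunter CHO-K1 APJ (AGTRL-1) beta-arrestin reporter cells · Compound – one dose, 20 µM compound, 1% DMSO · Timing – compound 90 min 25 °C, reagent 1 h · Measured by – luminescence from split beta-galactosidase complementation, Galacton Star/Emerald II substrate · Measure – beta-arrestin recruitment to APJ as agonist activity, luminescent signal · Benchmarks – DMSO vs Apelin-13 10 nM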
HTR2A ag: agonists of mouse serotonin 5-HT2A receptor (HTR2A). 360,000 compounds, 0.66% hits. activation, % at 7.6 µM. P35363. CHO-K1 mHTR2A beta-arrestin complementation, luminescence; percent of 30 µM serotonin response;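 active means activation above a run cutoff, the mean activation of all tested compounds plus 3 SD, cut at about 14% in these data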;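 further: 0% = plate median of compound wells and 100% = 30 µM serotonin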
APJ antagonist: blocks the human apelin receptor APJ; CHO-K1 APJ beta-arrestin complementation, luminescence; inhibition, % at 20 µM; 330,000 compounds, 0.32% hits;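 active means inhibition above about 40% at 20 µM, limit read from the data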;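 further: cells challenged with 10 nM apelin-13 agonist together with compound; plate controls were apelin-13 plus DMSO wells for no effect and DMSO wells lacking apelin-13 for full effect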
CXCR6 block: inhibitors of human CXCR6 receptor; CHO-K1 PathHunter CXCR6 beta-arrestin, luminescence; O00574; inhibition, % at 20 µM; AID 602244; 360,000 compounds, 0.36% hits; in the data active means inhibition above about 34%, passing the limit was not always enough;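 further: antagonist mode with CXCL16 agonist at 10 nM final; 0% = 10 nM CXCL16 with DMSO and 100% = unstimulated wells without agonist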
EBI2 antag: blocks human EBI2 receptor beta-arrestin signaling; P32249; EBI2 beta-arrestin recruitment, luminescence, 7a,25-OHC stimulated; inhibition, % at 5 µM; 360,000 compounds, 0.81% hits; in the data active means inhibition above about 38%;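 further: enzyme fragment complementation signal reports receptor beta-arrestin coupling in cells; 0% = agonist plus DMSO wells and 100% = wells without agonist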
OPRM1 ag: counter-screen for mouse HTR2A agonists: human mu opioid receptor agonists; U2OS OPRM1 beta-arrestin PathHunter, luminescence; DMSO 0%, DAMGO 9.3 µM 100%; AID 624380; 2,300 compounds, 5.3% hits; shares compounds with HTR2A ag; activation, % at 9.3 µM;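 active means mean activation above the mean of DMSO-only wells plus 3 SD, cut at about 0.5% in these data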
Target sequence (P35372 whole entry, looked up): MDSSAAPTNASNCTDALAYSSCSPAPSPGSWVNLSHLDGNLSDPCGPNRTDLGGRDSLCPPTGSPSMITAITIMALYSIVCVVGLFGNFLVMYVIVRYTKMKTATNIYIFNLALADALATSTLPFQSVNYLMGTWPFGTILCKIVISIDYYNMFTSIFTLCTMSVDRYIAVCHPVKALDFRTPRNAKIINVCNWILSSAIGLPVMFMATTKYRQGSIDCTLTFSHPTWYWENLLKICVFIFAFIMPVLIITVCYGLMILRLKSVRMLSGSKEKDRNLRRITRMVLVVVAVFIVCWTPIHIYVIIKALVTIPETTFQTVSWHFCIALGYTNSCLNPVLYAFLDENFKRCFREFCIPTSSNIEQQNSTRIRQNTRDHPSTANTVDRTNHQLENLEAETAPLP
m5-HT2A ag conf: mouse HTR2A agonism confirmed; shares compounds with HTR2A ag; CHO-K1 PathHunter beta-arrestin recruitment, luminescence; DMSO 0%, 30 µM serotonin 100%; activation, % at 7.6 µM; 2,300 compounds, 19% hits;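 active means mean activation across triplicates above the hit threshold derived in the original primary screen, cut at about 15% in these data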
The depositor's hits bear a star; · = no result shown. Sampled rows, rich in hits. Any-hit rate of the full collection: about 2.1%.

SMILES | CCR6 antagonist | APJ ag | HTR2A ag | APJ antagonist | CXCR6 block | EBI2 antag | OPRM1 ag | m5-HT2A ag conf
CC(Sc1ccc(Cl)cc1)C(=O)NCc1ccc2c(c1)OCO2 (configuration not stated) | 16 | 1 | 22* | 5 | -11 | -3 | -1 | 2
CC(C)=CCC[C@H](C)C[C@@H]1Cc2[nH][nH]c(=O)c2[C@H](c2ccc(F)cc2)O1 | · | · | -1 | · | -8 | -2 | · | ·
COc1ccc(C2c3ccc(O)cc3Oc3ncn4nc(-c5ccccn5)nc4c32)cc1OC (configuration not stated) | 9 | -7 | 1 | -16 | 1 | 38 | · | ·
COc1ccc(-c2noc(CCC(=O)N3CCN(c4ccc(Cl)cc4)CC3)n2)cc1 | 22 | · | 5 | · | -11 | 1 | · | ·
CCOc1ccc(S(=O)(=O)NCC2(N3CCCCC3)CCCCC2)cc1 | 17 | -4 | 17* | -1 | 6 | -2 | -1 | -1
Cc1ccccc1S(=O)(=O)N(C)C[C@@H]1OCc2ccccc2-c2c(n(C)c3ccccc23)C(=O)N([C@H](C)CO)C[C@@H]1C | · | · | 56* | · | 9 | 6 | 0 | 4
Brc1cccc(CN2CCN(c3ncccn3)CC2)c1 | 12 | 2 | 33* | -4 | -6 | -6 | 0 | 84*
O=C1c2cc(CO)cc(O)c2C(=O)c2c(O[C@@H]3OC(CO)[C@@H](O)[C@@H](O)[C@@H]3O)cccc21 (some centres not stated) | -5 | -4 | 7 | -176 | -2 | -22 | · | ·
Cc1ccc(S(=O)(=O)N2C[C@H]3C(=O)C[C@@H](c4ccccc4F)N(S(=O)(=O)c4ccc(C)cc4)[C@H]3C[C@H]2c2ccccc2F)cc1 | · | · | 4 | · | 8 | 14 | · | ·
CC(=O)c1ccc(N2CCN(C(=O)C3CCN(S(=O)(=O)c4ccc5c(c4)CC(C)N5C(C)=O)CC3)CC2)cc1 (configuration not stated) | 1 | -2 | 16* | 7 | -6 | 1 | 0 | 1
COC(=O)[C@@]1(Cc2ccc(F)cc2)[C@H]2c3cc(C(=O)N(C)C)n(CCc4c[nH]c5ccc(O)cc45)c3C[C@H]2CN1C(=O)c1ccccc1 | · | · | 26* | · | -7 | 7 | 0 | 11
CC1CCC(NC(=O)CSc2nnnn2C)CC1 (configuration not stated) | 2 | 0 | 2 | 4 | -2 | 14 | · | ·
O=C(Cc1cccc(C(F)(F)F)c1)NCc1cccc(Cl)c1 | 4 | -2 | 25* | 5 | -1 | 7 | 0 | -6
N#CC12C(=O)NC(=O)C1(C#N)C21CCCC1 (configuration not stated) | -1 | · | 5 | · | -3 | 6 | · | ·
Oc1ccccc1/C=N/n1c2ccccc2c2ccccc21 | 2 | -4 | 16* | 17 | 0 | -12 | 0 | 2
COc1ccc(-c2noc(-c3ccc4c(c3)OCO4)n2)cc1 | 6 | -4 | -2 | 10 | 4 | -1 | · | ·
CCOc1ccc(CCN2C(=S)N([C@@H](CC(C)C)CN3CCC[C@@H]3CN3C(=S)NC[C@@H]3Cc3ccccc3)C[C@@H]2Cc2ccc(O)cc2)cc1 | · | · | -4 | · | -2 | 37 | · | ·
CC(C)C(=O)NC(NCC1CCCO1)C(Cl)(Cl)Cl (configuration not stated) | -11 | -1 | 17* | -12 | 10 | -10 | -1 | -2
CC(C)(C)c1ccc(OCC(=O)N2CCN(c3ncccn3)CC2)cc1 | 12 | -2 | 8 | 8 | -8 | 9 | · | ·
O=C(Nc1ccc(Br)cc1)C1CCCN(C2=NS(=O)(=O)c3ccccc32)C1 (configuration not stated) | 6 | -1 | -8 | 5 | 8 | -7 | · | ·
c1cnc(N2CCN(Cc3c[nH]c4ccccc34)CC2)nc1 | -7 | -5 | 29* | -9 | -14 | 1 | -1 | 93*
CCc1ccc(CN2CCN(c3ncccn3)CC2)cc1 | 5 | 1 | 8 | 2 | 9 | -3 | · | ·
COc1ccccc1CNCC(=O)Nc1ccccc1-n1cccc1 | 9 | 1 | 16* | 11 | 2 | -6 | 0 | 8
Cc1csc2c(N3CCN(C(=O)NC(C)(C)C)CC3)ncnc12 | 4 | 3 | 41* | 21 | 6 | -10 | -1 | -2
COc1ccccc1NC(=O)c1ccc(-c2ccc(Br)cc2)o1 | 12 | -2 | 31* | 3 | -3 | 8 | 0 | -3
SMILES | CCR6 antagonist | APJ ag | HTR2A ag | APJ antagonist | CXCR6 block | EBI2 antag | OPRM1 ag | m5-HT2A ag conf
Cc1cccc(C)c1NC(=O)c1cc(S(=O)(=O)N2CCc3ccccc32)cn1C | 13 | -2 | 21* | -7 | -7 | 2 | 0 | -3
N=C1/C(=C\c2ccc(-c3cc(Cl)cc(Cl)c3)o2)C(=O)N=C2SC=C(c3ccccc3)N12 | 35 | -3 | 4 | 35 | 31 | 17 | · | ·
Cc1ccc(CN2CC(N3CCN(Cc4cccc(C)c4)CC3)CS2(=O)=O)cc1 (configuration not stated) | · | · | 31* | · | -3 | -2 | 0 | 11
CC(=O)N1CCN(C(=S)NC(=O)c2ccc(S(=O)(=O)N3CCOCC3)cc2)CC1 | 4 | 1 | 16* | 33 | -7 | -16 | -1 | -3
COc1cc(OC)cc(-c2c(C#Cc3ccsc3)c3cc(-c4cccc5[nH]cc(C=O)c45)ccc3n2C)c1 | 10 | 0 | 21* | -13 | -13 | -33 | -1 | -2
O=C(O)c1ccc(NC(=O)c2cccc(S(=O)(=O)Nc3ccc(C(=O)O)cc3)c2)cc1 | 3 | 0 | 16* | 0 | -7 | -8 | -1 | -2
CCN(CC(=O)Nc1ccc2c(c1)OCCO2)C(=O)c1ccc(Cl)cc1Cl | 6 | -7 | 2 | 10 | -4 | -4 | · | ·
O=S1(=O)N=C(N/N=C/c2cccs2)c2ccccc21 | 20 | -3 | -4 | -4 | -1 | -2 | · | ·
COc1cc(N)c(C(=O)c2nccc3cc(OC)c(OC)cc23)cc1OC | 1 | 0 | 2 | -9 | 8 | 8 | · | ·
N#C/C(=N/Nc1ccc([N+](=O)[O-])cc1)C(=N)N1CCCCC1 | 37 | · | -7 | · | 24 | 6 | · | ·
O=S(=O)(NC1=NCCCCC1)c1cc(F)ccc1F | 16 | -3 | 22* | -3 | -3 | -7 | -1 | 2
O=C(Cc1cccc(NC(=O)C2CCCN(C(=O)C3CCC3)C2)c1)Nc1ccc(C(=O)N2CCOCC2)cc1 (configuration not stated) | -4 | · | 29* | · | -2 | -8 | -1 | -6
O=C(O)CSc1cnc2ccccc2n1 | 6 | 2 | 18* | 11 | 2 | -1 | -1 | -3
C[C@]12c3[nH]c4ccc(Cl)cc4c3CCN1C(=O)[C@@H](CC(=O)NCCC1=CCCCC1)C[C@@H]2C(=O)N1CCOCC1 | 22 | · | 23* | · | -3 | 13 | -1 | -6
Cc1cccc(CSCCNC(=O)COc2ccc(Cl)cc2)c1 | 22 | 1 | -5 | -3 | -4 | 25 | · | ·
CCOc1ccc(CCNC(=O)c2ccc3ccccc3n2)cc1OCC | 4 | -3 | -2 | -12 | -2 | 0 | · | ·

High-throughput results deposited in PubChem BioAssay by several laboratories.
